According to ChEMBL document CHEMBL1137826, “A new class of acyclic 2-alkyl-1,1,2-triaryl (Z)-olefins as selective cyclooxygenase-2 inhibitors” (J Med Chem, 2004):

What was measured:
Rattus norvegicus [1] = test: Percent inhibition of 4% sodium chloride-induced abdominal constriction in rat after 60 min of 5 mg/kg oral dose of the compound; type: functional; conditions: Abdomen, 1 h
Outline: (§1)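 Test compound given to rats orally at 5 mg/kg before 4% NaCl-induced writhing (abdominal constriction).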

Rattus norvegicus [2] = test: Percent inhibition of 4% sodium chloride-induced abdominal constriction in rat after 30 min of 5 mg/kg oral dose of the compound; type: functional; conditions: Abdomen, 0.5 h; outline: as §1
[3] = molecular target: T1, Prostaglandin G/H synthase 2 (Rattus norvegicus) (UniProt P35355)
T1 sequence (whole entry): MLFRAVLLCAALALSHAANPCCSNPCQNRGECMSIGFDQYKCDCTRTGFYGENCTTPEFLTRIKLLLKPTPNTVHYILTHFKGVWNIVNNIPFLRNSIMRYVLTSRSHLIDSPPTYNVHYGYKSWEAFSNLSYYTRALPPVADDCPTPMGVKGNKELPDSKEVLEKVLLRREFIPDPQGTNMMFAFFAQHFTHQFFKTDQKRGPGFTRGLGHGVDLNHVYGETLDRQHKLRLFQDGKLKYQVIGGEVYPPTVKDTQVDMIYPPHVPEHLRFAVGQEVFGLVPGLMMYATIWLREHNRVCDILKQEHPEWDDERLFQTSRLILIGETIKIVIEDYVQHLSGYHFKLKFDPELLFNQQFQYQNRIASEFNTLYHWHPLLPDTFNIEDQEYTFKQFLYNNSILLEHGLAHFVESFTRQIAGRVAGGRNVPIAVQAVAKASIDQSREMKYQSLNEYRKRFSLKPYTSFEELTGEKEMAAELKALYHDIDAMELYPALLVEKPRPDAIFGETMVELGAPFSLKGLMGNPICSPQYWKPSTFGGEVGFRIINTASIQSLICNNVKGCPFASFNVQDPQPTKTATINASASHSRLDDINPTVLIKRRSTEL

[4] = molecular target: T2, Prostaglandin G/H synthase 1 (Ovis aries, UniProt P05979); test: In vitro inhibition of ovine prostaglandin G/H synthase 1
T2 sequence (P05979 whole entry): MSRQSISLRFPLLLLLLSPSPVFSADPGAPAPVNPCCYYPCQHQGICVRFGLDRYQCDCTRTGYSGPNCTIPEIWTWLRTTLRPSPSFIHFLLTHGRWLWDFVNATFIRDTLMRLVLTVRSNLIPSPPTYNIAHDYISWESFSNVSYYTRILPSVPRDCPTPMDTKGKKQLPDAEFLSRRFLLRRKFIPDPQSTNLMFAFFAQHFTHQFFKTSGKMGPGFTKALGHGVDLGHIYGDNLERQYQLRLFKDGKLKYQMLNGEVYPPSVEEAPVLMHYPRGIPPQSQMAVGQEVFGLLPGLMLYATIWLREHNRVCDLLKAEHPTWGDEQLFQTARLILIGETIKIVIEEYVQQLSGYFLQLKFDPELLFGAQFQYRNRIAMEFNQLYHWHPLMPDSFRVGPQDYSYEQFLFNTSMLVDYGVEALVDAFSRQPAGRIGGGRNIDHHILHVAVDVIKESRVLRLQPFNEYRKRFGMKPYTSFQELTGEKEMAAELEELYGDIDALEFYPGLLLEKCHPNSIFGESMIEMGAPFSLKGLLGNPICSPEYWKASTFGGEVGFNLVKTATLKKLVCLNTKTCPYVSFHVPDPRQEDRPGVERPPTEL

Rattus norvegicus [5] = species on record: Rattus norvegicus; test: animal or person; conditions: Abdomen, po, 0.5 h, read-out: Inhibition

Row | Compound | ID50 [3] | IC50 [4] | inhibition in vivo at 5 mg/kg (Rattus norvegicus [1]) | inhibition in vivo at 5 mg/kg (Rattus norvegicus [2]) | inhibition in vivo at 50 mg/kg (Rattus norvegicus [5])
1 | CC/C(=C(\c1ccccc1)c1ccc(S(C)(=O)=O)cc1)c1ccc(OC(C)=O)cc1 | 1.3 mg/kg | 0.25 µM | 57.5% | 60% | –
2 | Cc1ccc(-c2cc(C(F)(F)F)nn2-c2ccc(S(N)(=O)=O)cc2)cc1 [CELECOXIB] | – | – | – | – | 69.3%
3 | CCCCCCCC/C(=C(\c1ccccc1)c1ccc(S(C)(=O)=O)cc1)c1ccccc1 | – | > 100 µM | – | – | –
4 | CCCCCC/C(=C(\c1ccccc1)c1ccc(S(C)(=O)=O)cc1)c1ccccc1 | 1.1 mg/kg | > 100 µM | 35.4% | 33.3% | –
5 | CCCC/C(=C(\c1ccccc1)c1ccc(S(C)(=O)=O)cc1)c1ccc(OC(C)=O)cc1 | – | > 100 µM | – | – | –

The next lines start with results.

Row | ID50 [3] | IC50 [4] | Compound | inhibition in vivo at 5 mg/kg (Rattus norvegicus [1]) | inhibition in vivo at 5 mg/kg (Rattus norvegicus [2]) | inhibition in vivo at 50 mg/kg (Rattus norvegicus [5])
6 | – | 30 µM | CCCC/C(=C(\c1ccccc1)c1ccc(S(C)(=O)=O)cc1)c1ccccc1 | – | – | –
7 | – | > 100 µM | CCC/C(=C(\c1ccccc1)c1ccc(S(C)(=O)=O)cc1)c1ccccc1 | – | – | –
8 | 1.9 mg/kg | > 100 µM | CC/C(=C(\c1ccccc1)c1ccc(S(C)(=O)=O)cc1)c1ccccc1 | 50% | 38.8% | –
